Assay results collected from several papers.
Each line is one published result; the experiments were not run side by side.

The solubility of `Cc1ccc2c(c1)C(=O)C1(O)CCN(c3ccccc3)C1=N2` (centres unmarked) is reported as 21 µM (PBS; pH 7.4).
With `CN(C)CCOc1ccc(C=Nc2ccccc2N=Cc2ccc(OCCN(C)C)cc2O)c(O)c1.[Ga+3]` the solubility was over 50 mg/mL (water).
With `c1cc(-c2ccc3ncnc(Nc4ncco4)c3c2)cc(N2C[C@H]3C[C@@H]2CO3)c1` the solubility was 6 µM (aqueous buffer; pH 7.4, 25 °C).
The kinetic solubility of `CC1(CC(F)(F)F)NC(=O)N(c2ccc(F)c(C(F)(F)F)c2)C1=O` (centres unmarked) is reported as at most 50 µg/mL (nephelometry; aqueous buffer).
`CC(C)C[C@@H]1NC(=O)[C@H](CCC(=O)O)NC(=O)[C@H]2CCCN2C(=O)[C@@H](N)CSSC[C@@H](C(=O)O)NC(=O)[C@H]2CCCN2C(=O)[C@@H](Cc2ccccc2)NC(=O)[C@H](CC(C)C)NC(=O)[C@H]([C@@H](C)O)NC(=O)[C@H](C(C)C)NC1=O` gave a thermodynamic solubility of 679 µM (aqueous buffer; 18 h, pH 7.4).
For `COc1cc(C(=O)c2nc(-c3cccc4[nH]ccc34)c[nH]2)cc(OC)c1OC`, the thermodynamic solubility was 5.25 µM (PBS; pH 7.4).
`CCC(CNc1nc(-c2cn3ccnc3cc2C)nc2ccccc12)c1ccccc1` (centres unmarked) gave a solubility of 1.3 µM (water).
For `O=C1NC2(CCC2)C(=O)N1c1ccc(F)c(C(F)(F)F)c1`, the kinetic solubility was at most 50 µg/mL (nephelometry; aqueous buffer).
`CC(C)C[C@H]1C(=O)N2CCC[C@H]2C(=O)N[C@@H](CC(N)=O)C(=O)N[C@H](Cc2ccc(O)cc2)C(=O)N[C@H]([C@H](C)O)C(=O)N[C@@H](Cc2ccc(O)cc2)C(=O)N[C@H](C(=O)O)CSSC[C@H](N)C(=O)N[C@@H](Cc2ccccc2)C(=O)N[C@@H](C(C)C)C(=O)N1C` gave a thermodynamic solubility of 760 µM (aqueous buffer; 18 h, pH 7.4).
`Oc1ccccc1C=Nc1ccccc1N=Cc1ccccc1O.[Ga+3]` has a solubility of under 0.1 mg/mL (water).
`CC(C)C[C@H]1C(=O)N[C@H]([C@H](C)O)C(=O)N[C@@H](C)C(=O)N[C@@H](Cc2ccccc2)C(=O)N[C@H](C(=O)O)CSSC[C@H](N)C(=O)N2CCC[C@@H]2C(=O)N[C@@H](CCC(=O)O)C(=O)N[C@@H](C(C)C)C(=O)N2CCC[C@H]2C(=O)N1C` has a solubility of 692 µM (aqueous buffer; 18 h, pH 7.4).
`CCCSc1ccc2nc(NC(=O)OC)[nH]c2c1` gave a thermodynamic solubility of about 300 µg/mL (simulated gastric fluid; 24 h, pH 1.2, 37 °C, acidic).
`CC[C@H](C)[C@@H]1NC(=O)CNC(=O)[C@@H](CC(C)C)NC(=O)[C@@H](C(C)C)NC(=O)[C@H]2CCCN2C(=O)[C@@H](CC(C)C)NC(=O)[C@H](Cc2ccccc2)NC(=O)[C@@H]2CCCN2C(=O)[C@H](CC(C)C)NC(=O)[C@H](CO)NC(=O)CNC(=O)[C@H]([C@@H](C)O)NC1=O` gave a solubility of 692 µM (aqueous buffer; 18 h, pH 7.4).
`COc1cc(N2CC[C@@]3(O)C(=O)c4cc(C)c(C)cc4N=C23)ccn1` has a solubility of 42 µM (PBS; pH 7.4).
